Experimental data from ChEMBL document CHEMBL2016575, “The chemical synthesis of metabolically stabilized 2-OMe-LPA analogues and preliminary studies of their inhibitory activity toward autotaxin” (Bioorg Med Chem Lett, 2012).

Key:
Autotaxin [1] = target: T1, Autotaxin (Homo sapiens, UniProt Q13822); experiment: Inhibition of human recombinant autotaxin expressed in insect Sf9 cells using FS-3 as substrate at 1 uM preincubated for 10 mins prior substrate addition measured up to 60 mins by FRET-based analysis
Autotaxin [2] = target: T1, Autotaxin; experiment: Inhibition of human recombinant autotaxin expressed in insect Sf9 cells using FS-3 as substrate preincubated for 10 mins prior substrate addition measured up to 60 mins by FRET-based analysis
[3] = Metabolic stability of the compound assessed as reduction in dephosphorylation at […] after 24 hrs by phosphomolybdate blue assay in presence of bovine intestinal mucosal alkaline phosphatase; format: ADME; settings: cattle, isolated protein
Summary of the method: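 Substrate incubated with the phosphatase at 37 °C for 24 h. Dephosphorylation is followed by quantifying liberated inorganic phosphate with a modified phosphomolybdate blue assay.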

| Compound | inhibition (Autotaxin [1]) | IC50 (Autotaxin [2]) | Stability [3] |
| --- | --- | --- | --- |
| CCCCCCCCCCCCCCCCCC(=O)OCC(COP(=O)(O)O)OC (stereo not given) | 49.7% | 1010 nM | – |
| CCCCCCCCCCCCCCCCCC(=O)OCC(COP(=O)(O)S)OC (stereo not given) | 35.5% | 2420 nM | – |
| CCCCCCCCCCCCCC(=O)OCC(COP(=O)(O)S)OC (stereo not given) | 62.3% | 596 nM | – |
| CCCCCCCC/C=C\CCCCCCCC(=O)OCC(COP(=O)(O)O)OC (stereo not given) | 81.3% | 220 nM | Stable |
| CCCCCCCCCCCC(=O)OCC(COP(=O)(O)S)OC (stereo not given) | 36.7% | 2410 nM | – |
| CCCCCCCCCCCCCC(=O)OCC(COP(=O)(O)O)OC (stereo not given) | 57.7% | 704 nM | – |
| CCCCCCCCCCCCCCCC(=O)OCC(COP(=O)(O)S)OC (stereo not given) | 64.7% | 512 nM | – |
| CCCCCCCCCCCCCCCCCC(=O)OC[C@@H](O)CC(Br)P(=O)(O)O (stereo not given in full) | 86.1% | 170 nM | Stable |
| CCCCCCCCCCCCCCCC(=O)OCC(COP(=O)(O)O)OC (stereo not given) | 74.5% | 361 nM | – |
| CCCCCCCC/C=C\CCCCCCCC(=O)OC[C@@H](O)COP(=O)(O)O [LYSOPHOSPHATIDIC ACID] | – | – | Unstable |
| CCCCCCCCCCCC(=O)OCC(COP(=O)(O)O)OC (stereo not given) | 45.5% | 1200 nM | – |
| CCCCCCCC/C=C\CCCCCCCC(=O)OCC(COP(=O)(O)S)OC (stereo not given) | 77.8% | 356 nM | – |
